Where two headings read alike, the source gives them in different places. Marks after values point to notes of the source that are not given here.
How the values were obtained:
[1] = assay type: in vivo; details: male, Sprague-Dawley, rat, iv, 100 mg/kg
Procedure, shortened: (§1)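 Male Sprague-Dawley rats (200 ± 50 g) were fasted 12 h and anaesthetised with urethane 1 g/kg i.p. A blood probe (1.2 cm) sat in the jugular vein and a brain probe (0.7 cm) in the striatum (+0.2 AP, +3.0 ML, −7.5 DV from bregma). Both were perfused with ACD at 2.0 µL/min. Test compound 100 mg/kg i.v. via femoral vein. Dialysates collected every 20 min for 6 h; UHPLC-MS/MS (MRM); noncompartmental parameters; AUC ratios; n = 6.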

[2] = prodrug molnupiravir, metabolized to NHC in vivo; cited from earlier work
[3] = assay type: in vivo; details: rat
Procedure, shortened: as §1

[4] = Pharmacokinetics of molnupiravir and NHC in rat blood and brain; assay type: in vivo; details: for concentration at 140 min: intravenous
Procedure, shortened: as §1

[5] = brain (striatum microdialysate)
[6] = male, Sprague-Dawley, blood (microdialysate), iv, 100 mg/kg
[7] = male, Sprague-Dawley, blood dialysate, iv, 100 mg/kg
[8] = male, Sprague-Dawley, brain (striatum microdialysate), iv, 100 mg/kg
[9] = male, Sprague-Dawley, brain (striatum) dialysate, iv, 100 mg/kg
[10] = male, Sprague-Dawley, rat, blood (microdialysate), iv, 100 mg/kg
[11] = male, Sprague-Dawley, rat, brain (striatum microdialysate), iv, 100 mg/kg

Structure (SMILES): CC(C)C(=O)OC[C@H]1O[C@@H](n2ccc(NO)nc2=O)[C@H](O)[C@@H]1O [Molnupiravir, molnupiravir]
- AUC ([1]; blood (microdialysate)): 77.4 µg·h/mL
- Cmax ([1]; blood (microdialysate)): 185 ± 18.7 µg/mL
- MRT ([1]; blood (microdialysate)): 29 min
- clearance ([1]; blood (microdialysate)): 1.3 ± 0.0396 L/h/kg
- half-life ([1]; blood (microdialysate)): 35 ± 10 min
- AUC [1, 5]: 0.755 µg·h/mL
- MRT [1, 5]: 53 min
- Tmax [1, 5]: 40 min
- half-life [1, 5]: 68 ± 22 min
- Cmax ([1]; brain (striatum) dialysate): 0.5 ± 0.09 µg/mL
- bioavailability [2]: more than 90%
- MRT [3, 6]: 77 min
- clearance [3, 6]: 0.958 ± 0.0768 L/h/kg
- AUC [3, 7]: 110 µg·h/mL
- Cmax [3, 7]: 199 ± 16.9 µg/mL
- half-life [3, 7]: 132 ± 32 min
- MRT [3, 8]: 238 min
- Tmax [3, 8]: 40 min
- AUC [3, 9]: 1.79 µg·h/mL
- Cmax [3, 9]: 0.79 ± 0.22 µg/mL
- half-life [3, 9]: 148 ± 34 min
- AUCbrain/AUCblood (blood-to-brain transfer ratio) ([3]; molnupiravir 100 mg/kg i.v. + BNPP 50 mg/kg i.v.): 0.02 ± 0.004^a
- AUC [4, 10]: 57.2 µg·h/mL
- Cmax [4, 10]: 192 ± 24.1 µg/mL
- clearance [4, 10]: 1.92 ± 0.267 L/h/kg
- half-life [4, 10]: 9 ± 2 min
- concentration at 140 min ([4]; male, Sprague-Dawley, rat, blood dialysate, 100 mg/kg): 0.0492 µg/mL
- MRT ([4]; male, Sprague-Dawley, rat, blood dialysate, iv, 100 mg/kg): 18 min
- AUC [4, 11]: 0.318 µg·h/mL
- Cmax [4, 11]: 0.39 ± 0.1 µg/mL
- half-life [4, 11]: 10 ± 1 min
- concentration at 140 min ([4]; male, Sprague-Dawley, rat, brain (striatum) dialysate, 100 mg/kg): 0.103 µg/mL
- MRT ([4]; male, Sprague-Dawley, rat, brain (striatum) dialysate, iv, 100 mg/kg): 35 min
- Tmax ([4]; male, Sprague-Dawley, rat, brain (striatum) dialysate, iv, 100 mg/kg, Tmax, rat brain, molnupiravir 100 mg/kg i.v. alone): 40 min
- time of biotransformation of molnupiravir to NHC ([4]; rat blood, molnupiravir 100 mg/kg i.v.): ≤ 20 min
- AUCbrain/AUCblood (blood-to-brain transfer ratio) ([4]; rat, molnupiravir 100 mg/kg i.v. alone): 0.005 ± 0.001^b
